Assay results from ChEMBL document CHEMBL2375359, “Synthesis and antibacterial evaluation of novel pleuromutilin derivatives” (2013).
In brackets after ≈: the same amount, converted by molar mass.

Each compound was assayed on Staphylococcus aureus (assay: Antibacterial activity against methicillin-resistant Staphylococcus aureus at 320 ug/ml after 24 hrs by Oxford cup assay). Details: read-out: IZ.
Format: functional
Summary of the method: (§1)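 Oxford cup diffusion: clinical isolate inoculum in 0.9% saline set by McFarland standard, spread evenly on nutrient agar. Cups placed equidistant on the surface and filled with compound solutions prepared as for the agar dilution test, at several concentrations. Inhibition zone measured after 24 h at 37 °C.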

Structure (SMILES)	zone of inhibition at 320 µg/mL [mm]
C=C[C@]1(C)C[C@@H](OC(=O)CSC(C)(C)CNC(=O)c2cccc(OC)c2)[C@]2(C)[C@H](C)CC[C@]3(CCC(=O)[C@H]32)[C@@H](C)[C@@H]1O	12.8

The compounds below were run on Streptococcus agalactiae (assay: Antibacterial activity against Streptococcus agalactiae after 48 hrs by agar dilution method). Details: not given.
Format: functional
Summary of the method: (§2)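 Agar dilution per NCCLS on clinical isolates. 2-fold serial dilutions of compound (2 mL) mixed into 18 mL hot Mueller-Hinton agar. Inoculum from blood slants, adjusted to approx. 10⁵–10⁶ cfu/mL in sterile 0.90% NaCl, then spotted onto the plates. Incubated 36.5 °C, 48 h. MIC is the lowest concentration giving complete growth inhibition. Run in triplicate at pH 7.40.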

Structure (SMILES)	MIC [µg/mL]
C=C[C@]1(C)C[C@@H](OC(=O)CSC(C)(C)CNC(=O)c2cccc(OC)c2)[C@]2(C)[C@H](C)CC[C@]3(CCC(=O)[C@H]32)[C@@H](C)[C@@H]1O	4 (≈ 6.67 µM)

The compounds below were run on Staphylococcus epidermidis (assay: Antibacterial activity against methicillin-resistant Staphylococcus epidermidis at 80 ug/ml after 24 hrs by Oxford cup assay). Details: read-out: IZ.
Format: functional
Summary of the method: as §1

Structure (SMILES)	zone of inhibition at 80 µg/mL [mm]
C=C[C@]1(C)C[C@@H](OC(=O)CSC(C)(C)CNC(=O)c2cccc(OC)c2)[C@]2(C)[C@H](C)CC[C@]3(CCC(=O)[C@H]32)[C@@H](C)[C@@H]1O	11.4

These compounds were tested on Escherichia coli (assay: Antibacterial activity against Escherichia coli at 160 ug/ml after 24 hrs by Oxford cup assay). Details: read-out: IZ.
Format: functional
Summary of the method: (§3)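 Oxford cup diffusion with clinical isolates. Inoculum made in 0.9% saline to a McFarland standard and spread evenly on nutrient agar. Compound solutions, prepared as for the agar dilution test, were added at the stated concentration to Oxford cups set equidistant on the agar surface. Inhibition zones were measured after 24 h at 37 °C.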

Structure (SMILES)	zone of inhibition at 160 µg/mL [mm]
C=C[C@]1(C)C[C@@H](OC(=O)CSC(C)(C)CNC(=O)c2cccc(OC)c2)[C@]2(C)[C@H](C)CC[C@]3(CCC(=O)[C@H]32)[C@@H](C)[C@@H]1O	13.3

Each compound was assayed on Streptococcus agalactiae (assay: Antibacterial activity against Streptococcus agalactiae at 80 ug/ml after 24 hrs by Oxford cup assay). Details: read-out: IZ.
Format: functional
Summary of the method: as §3

Structure (SMILES)	zone of inhibition at 80 µg/mL [mm]
C=C[C@]1(C)C[C@@H](OC(=O)CSC(C)(C)CNC(=O)c2cccc(OC)c2)[C@]2(C)[C@H](C)CC[C@]3(CCC(=O)[C@H]32)[C@@H](C)[C@@H]1O	12.6

Each compound was assayed on Escherichia coli (assay: Antibacterial activity against Escherichia coli after 48 hrs by agar dilution method). Details: not given.
Format: functional
Summary of the method: as §2

Structure (SMILES)	MIC [µg/mL]
C=C[C@]1(C)C[C@@H](OC(=O)CSC(C)(C)CNC(=O)c2cccc(OC)c2)[C@]2(C)[C@H](C)CC[C@]3(CCC(=O)[C@H]32)[C@@H](C)[C@@H]1O	8 (≈ 13.3 µM)

What follows are compounds tested on Escherichia coli (assay: Antibacterial activity against Escherichia coli at 80 ug/ml after 24 hrs by Oxford cup assay). Details: read-out: IZ.
Format: functional
Summary of the method: as §3

Structure (SMILES)	zone of inhibition at 80 µg/mL [mm]
C=C[C@]1(C)C[C@@H](OC(=O)CSC(C)(C)CNC(=O)c2cccc(OC)c2)[C@]2(C)[C@H](C)CC[C@]3(CCC(=O)[C@H]32)[C@@H](C)[C@@H]1O	12.2

What follows are compounds tested on Staphylococcus aureus (assay: Antibacterial activity against methicillin-resistant Staphylococcus aureus after 48 hrs by agar dilution method). Details: not given.
Format: functional
Summary of the method: (§4)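 Agar dilution per NCCLS: 2-fold serial dilutions incorporated into hot Mueller-Hinton agar. Clinical isolates grown from blood slants, suspended in sterile 0.90% NaCl to about 10⁵–10⁶ cfu/mL, spotted onto plates. Incubation 36.5 °C, 48 h. MIC taken as the lowest concentration giving complete growth inhibition. Run in triplicate at pH 7.40.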

Structure (SMILES)	MIC [µg/mL]
C=C[C@]1(C)C[C@@H](OC(=O)CSC(C)(C)CNC(=O)c2cccc(OC)c2)[C@]2(C)[C@H](C)CC[C@]3(CCC(=O)[C@H]32)[C@@H](C)[C@@H]1O	2 (≈ 3.33 µM)

These compounds were tested on Staphylococcus aureus (assay: Antibacterial activity against methicillin-resistant Staphylococcus aureus at 80 ug/ml after 24 hrs by Oxford cup assay). Details: read-out: IZ.
Format: functional
Summary of the method: as §1

Structure (SMILES)	zone of inhibition at 80 µg/mL [mm]
C=C[C@]1(C)C[C@@H](OC(=O)CSC(C)(C)CNC(=O)c2cccc(OC)c2)[C@]2(C)[C@H](C)CC[C@]3(CCC(=O)[C@H]32)[C@@H](C)[C@@H]1O	11.8

Each compound was assayed on Staphylococcus epidermidis (assay: Antibacterial activity against methicillin-resistant Staphylococcus epidermidis at 160 ug/ml after 24 hrs by Oxford cup assay). Details: read-out: IZ.
Format: functional
Summary of the method: as §1

Structure (SMILES)	zone of inhibition at 160 µg/mL [mm]
C=C[C@]1(C)C[C@@H](OC(=O)CSC(C)(C)CNC(=O)c2cccc(OC)c2)[C@]2(C)[C@H](C)CC[C@]3(CCC(=O)[C@H]32)[C@@H](C)[C@@H]1O	11.7

What follows are compounds tested on Staphylococcus aureus (assay: Antibacterial activity against methicillin-resistant Staphylococcus aureus at 160 ug/ml after 24 hrs by Oxford cup assay). Details: read-out: IZ.
Format: functional
Summary of the method: as §1

Structure (SMILES)	zone of inhibition at 160 µg/mL [mm]
C=C[C@]1(C)C[C@@H](OC(=O)CSC(C)(C)CNC(=O)c2cccc(OC)c2)[C@]2(C)[C@H](C)CC[C@]3(CCC(=O)[C@H]32)[C@@H](C)[C@@H]1O	13

Each compound was assayed on Streptococcus agalactiae (assay: Antibacterial activity against Streptococcus agalactiae at 160 ug/ml after 24 hrs by Oxford cup assay). Details: read-out: IZ.
Format: functional
Summary of the method: as §3

Structure (SMILES)	zone of inhibition at 160 µg/mL [mm]
C=C[C@]1(C)C[C@@H](OC(=O)CSC(C)(C)CNC(=O)c2cccc(OC)c2)[C@]2(C)[C@H](C)CC[C@]3(CCC(=O)[C@H]32)[C@@H](C)[C@@H]1O	12.4

The compounds below were run on Streptococcus agalactiae (assay: Antibacterial activity against Streptococcus agalactiae at 320 ug/ml after 24 hrs by Oxford cup assay). Details: read-out: IZ.
Format: functional
Summary of the method: as §3

Structure (SMILES)	zone of inhibition at 320 µg/mL [mm]
C=C[C@]1(C)C[C@@H](OC(=O)CSC(C)(C)CNC(=O)c2cccc(OC)c2)[C@]2(C)[C@H](C)CC[C@]3(CCC(=O)[C@H]32)[C@@H](C)[C@@H]1O	13.4

These compounds were tested on Escherichia coli (assay: Antibacterial activity against Escherichia coli at 320 ug/ml after 24 hrs by Oxford cup assay). Details: read-out: IZ.
Format: functional
Summary of the method: as §3

Structure (SMILES)	zone of inhibition at 320 µg/mL [mm]
C=C[C@]1(C)C[C@@H](OC(=O)CSC(C)(C)CNC(=O)c2cccc(OC)c2)[C@]2(C)[C@H](C)CC[C@]3(CCC(=O)[C@H]32)[C@@H](C)[C@@H]1O	14.3

The compounds below were run on Staphylococcus epidermidis (assay: Antibacterial activity against methicillin-resistant Staphylococcus epidermidis at 320 ug/ml after 24 hrs by Oxford cup assay). Details: read-out: IZ.
Format: functional
Summary of the method: as §1

Structure (SMILES)	zone of inhibition at 320 µg/mL [mm]
C=C[C@]1(C)C[C@@H](OC(=O)CSC(C)(C)CNC(=O)c2cccc(OC)c2)[C@]2(C)[C@H](C)CC[C@]3(CCC(=O)[C@H]32)[C@@H](C)[C@@H]1O	12.5

These compounds were tested on Staphylococcus epidermidis (assay: Antibacterial activity against methicillin-resistant Staphylococcus epidermidis after 48 hrs by agar dilution method). Details: not given.
Format: functional
Summary of the method: as §4

Structure (SMILES)	MIC [µg/mL]
C=C[C@]1(C)C[C@@H](OC(=O)CSC(C)(C)CNC(=O)c2cccc(OC)c2)[C@]2(C)[C@H](C)CC[C@]3(CCC(=O)[C@H]32)[C@@H](C)[C@@H]1O	32 (≈ 53.3 µM)
